Calls of active or inactive are those of the source. The calls are words filed in the database; no cut-off is given here.
What was measured:
[1] = molecular target: T1, NEDD8-activating enzyme E1 regulatory subunit (Homo sapiens) (UniProt Q13564); test: Inhibition of NAE (unknown origin)-mediated neddylation assessed as suppression of cullin1-Nedd8 adduct formation at 25 uM preincubated for 10 mins followed by ATP addition and measured after 30 mins by immunoblot analysis relative to control; settings: time 40.0 min
T1 sequence (whole entry): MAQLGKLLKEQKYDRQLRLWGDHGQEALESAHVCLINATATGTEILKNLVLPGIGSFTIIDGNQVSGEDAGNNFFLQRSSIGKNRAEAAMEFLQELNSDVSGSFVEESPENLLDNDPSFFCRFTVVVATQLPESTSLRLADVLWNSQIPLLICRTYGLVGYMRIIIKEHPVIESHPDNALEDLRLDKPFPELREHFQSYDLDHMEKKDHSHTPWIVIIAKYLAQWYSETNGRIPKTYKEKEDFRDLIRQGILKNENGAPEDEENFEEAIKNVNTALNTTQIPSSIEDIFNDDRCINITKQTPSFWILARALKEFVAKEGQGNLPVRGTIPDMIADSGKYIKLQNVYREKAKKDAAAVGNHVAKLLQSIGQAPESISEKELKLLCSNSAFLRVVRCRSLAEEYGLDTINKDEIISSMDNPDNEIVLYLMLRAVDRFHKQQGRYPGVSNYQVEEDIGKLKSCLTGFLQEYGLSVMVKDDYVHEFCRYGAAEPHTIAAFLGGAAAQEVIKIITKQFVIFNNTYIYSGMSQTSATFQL

[2] = test system: A549; test: Antiproliferative activity against human A549 cells assessed as inhibition of cell proliferation at 100 uM incubated for 48 hrs by CCK-8 assay relative to control; assay type: functional; parameters: scale not given: the % may be the effect or the level left
Procedure, shortened: (§1)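 Cells from ATCC, passaged six times, grown in DMEM with 10% FBS and penicillin/streptomycin at 37 °C under 5% CO2. Seeded at 2500 cells/well, cultured overnight, treated 48 h, viability read by CCK-8. Run in triplicate; values are the mean of three experiments.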

[3] = test system: NCI-H1299; test: Antiproliferative activity against human H1299 cells incubated for 48 hrs by CCK-8 assay; assay type: functional, cell-based; settings: NCI-H1299, 48 h; procedure, shortened: as §1
[4] = Cytotoxicity against human […] cells incubated for 48 hrs by CCK-8 assay; assay type: cell-based; procedure, shortened: as §1
[5] = test system: BEAS-2B; test: Cytotoxicity against human BEAS-2B cells incubated for 48 hrs by CCK-8 assay; assay type: cell-based; procedure, shortened: as §1
[6] = molecular target: T1, NEDD8-activating enzyme E1 regulatory subunit (Homo sapiens); test: Inhibition of NAE-mediated neddylation in human A549 cells assessed as suppression of cullin1-Nedd8 adduct formation at 12.5 to 25 uM measured after 6 to 12 hrs by Western blot analysis; assay type: cell-based; settings: dose 12.5-25 µM, time 6-12 hrs
Procedure, shortened: (§2)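 A549 cells were treated 6 or 12 h with graded concentrations (4.5–75 μM) against a 0.1% DMSO control. Cells were washed in cold PBS, lysed in RIPA on ice and cleared by centrifugation, and protein was normalized. Cullin-Nedd8 was resolved on non-reducing SDS-PAGE and Wee1/p27 under reducing conditions, then detected by Western blot.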

[7] = molecular target: T1, NEDD8-activating enzyme E1 regulatory subunit (Homo sapiens); test: Inhibition of NAE-mediated neddylation in human A549 cells assessed as suppression of cullin4a-Nedd8 adduct formation at 12.5 to 25 uM measured after 6 to 12 hrs by Western blot analysis; assay type: cell-based; settings: dose 12.5-25 µM, time 6-12 hrs; procedure, shortened: as §2
[8] = molecular target: T1, NEDD8-activating enzyme E1 regulatory subunit (Homo sapiens); test: Inhibition of NAE-mediated neddylation in human A549 cells assessed as suppression of cullin5-Nedd8 adduct formation at 12.5 to 25 uM measured after 6 to 12 hrs by Western blot analysis; assay type: cell-based; settings: dose 12.5-25 µM, time 6-12 hrs; procedure, shortened: as §2
[9] = molecular target: T1, NEDD8-activating enzyme E1 regulatory subunit (Homo sapiens); test: Inhibition of NAE-mediated UBE2M neddylation in human A549 cells at 12.5 to 25 uM measured after 6 to 12 hrs by Western blot analysis; assay type: cell-based; settings: dose 12.5-25 µM, time 6-12 hrs; procedure, shortened: as §2
[10] = test system: A549; test: Induction of apoptosis in human A549 cells assessed as increase in PARP cleavage at 12.5 uM by Western blot analysis; assay type: functional, cell-based
[11] = test system: A549; test: Induction of apoptosis in human A549 cells assessed as increase in ratio of early and late apoptotic cells at 10 to 40 uM after 48 hrs by Annexin V-FITC/PI double staining based flow cytometric analysis (reference value: 2.6%); assay type: functional; settings: dose 10-40 µM
[12] = test system: A549; test: Induction of cellular senescence in human A549 cells at 10 uM by SA-beta-gal-staining based assay; assay type: functional, cell-based
[13] = test system: A549; test: Antitumor activity against human A549 cells xenografted in nude mouse assessed as decrease in tumor weight at 30 mg/kg, ip qd for 5 days on and 2 days off dosing and measured after 24 days post-treatment; assay type: functional, organism-based; settings: time 24.0 day
Procedure, shortened: (§3)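 Female nude mice were inoculated subcutaneously with 2×10^6 A549 cells in 0.1 mL PBS. At tumor volume 70–100 mm³, mice were randomized into 5 groups of 6. Dosing was ip or oral gavage, once daily on a 5-days-on/2-days-off schedule, with 10% 2-hydroxypropyl-β-cyclodextrin/water as vehicle control. Body weight and tumor volume were measured every two days; tumors were weighed at sacrifice. Significance by two-tailed Student's t-test.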

[14] = test system: A549; test: Antitumor activity against human A549 cells xenografted in nude mouse assessed as decrease in tumor volume at 30 mg/kg, ip qd for 5 days on and 2 days off dosing and measured after 24 days post-treatment; assay type: functional, organism-based; settings: time 24.0 day; procedure, shortened: as §3
[15] = test system: A549; test: Antitumor activity against human A549 cells xenografted in nude mouse assessed as inhibition of tumor growth at 60 mg/kg, po qd for 5 days on and 2 days off dosing and measured after 24 days post-treatment; assay type: functional, organism-based; settings: time 24.0 day; procedure, shortened: as §3
[16] = Toxicity in nude mouse assessed as effect on body weight at 30 mg/kg, qd after 24 days; assay type: organism-based; settings: in vivo, 576 h, time 24 day; procedure, shortened: as §3
[17] = test system: A549; test: Induction of apoptosis in human A549 cells assessed as live cells at 10 uM after 48 hrs by Annexin V-FITC/PI double staining based flow cytometric analysis (reference value: 91.8%); assay type: functional
[18] = test system: A549; test: Induction of apoptosis in human A549 cells assessed as necrotic cells at 10 uM after 48 hrs by Annexin V-FITC/PI double staining based flow cytometric analysis (reference value: 1.57%); assay type: functional
[19] = test system: A549; test: Induction of apoptosis in human A549 cells assessed as live cells at 20 uM after 48 hrs by Annexin V-FITC/PI double staining based flow cytometric analysis (reference value: 91.8%); assay type: functional
[20] = test system: A549; test: Induction of apoptosis in human A549 cells assessed as early apoptotic cells at 20 uM after 48 hrs by Annexin V-FITC/PI double staining based flow cytometric analysis (reference value: 2.04%); assay type: functional
[21] = test system: A549; test: Induction of apoptosis in human A549 cells assessed as necrotic cells at 20 uM after 48 hrs by Annexin V-FITC/PI double staining based flow cytometric analysis (reference value: 1.57%); assay type: functional
[22] = test system: A549; test: Induction of apoptosis in human A549 cells assessed as live cells at 40 uM after 48 hrs by Annexin V-FITC/PI double staining based flow cytometric analysis (reference value: 91.8%); assay type: functional
[23] = test system: A549; test: Induction of apoptosis in human A549 cells assessed as early apoptotic cells at 40 uM after 48 hrs by Annexin V-FITC/PI double staining based flow cytometric analysis (reference value: 2.04%); assay type: functional
[24] = test system: A549; test: Induction of apoptosis in human A549 cells assessed as late apoptotic cells at 40 uM after 48 hrs by Annexin V-FITC/PI double staining based flow cytometric analysis (reference value: 4.62%); assay type: functional

inhibition [1]: 86.4%
IC50 [3]: 21.8 µM
inhibition [6]: Active
inhibition [7]: Active
inhibition [8]: Active
inhibition [9]: Active
Structure (SMILES): CCOc1nc2cccc(C(=O)NCCc3ccc(Cl)cc3Cl)c2n1Cc1ccc(-c2ccccc2-c2nnn[nH]2)cc1
Activity [2]: 83.9%
IC50 [4]: 76.1 µM
IC50 [5]: 79.4 µM
Activity [10]: Active
Activity [11]: 35.81%
Activity [12]: Active
Activity [13]: Active
Activity [14]: Active
Activity [15]: Active
Activity [16]: Non-Toxic
Activity [17]: 91.8%
Activity [18]: 1.57%
Activity [19]: 72.6%
Activity [20]: 18.6%
Activity [21]: 1.91%
Activity [22]: 63.2%
Activity [23]: 32.1%
Activity [24]: 3.71%

Reference: ChEMBL document CHEMBL4732082, “Development of novel benzimidazole-derived neddylation inhibitors for suppressing tumor growth invitro and invivo” (Eur J Med Chem, 2021)
